From PubChem BioAssay come the findings set out here.

In general, viability refers to a read-out of living cells in per cent, often relative to untreated cells. The inhibition is the drop in the measured response relative to a control, in per cent.

A short description of test [1]: Her2 expression decrease, cell viability multiplex – SKBR3 breast tumor cells, AlphaScreen, ATP viability, primary screen (AID 461;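 active = Her2 level under about 52% in both replicate screens, with viability over 70% of control, limit read from the data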;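 for Her2 level: lower value means less Her2 protein in the cells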;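 for viability: percent of carrier control wells set as 100% viability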). The following applies: SKBR3 Her2 protein level, 18-24 h, measured here: SKBR3 viability, ATP luminescence, at 10 µM. For orientation: Bead proximity is the source of the signal in Alpha formats.
Test [2] has as its target Receptor tyrosine-protein kinase erbB-2 (Homo sapiens) (UniProt P04626). Described as above. The note with it: 18-24 h, at 10 µM, stronger effect = lower value.
Test [3] can be described thus: reduced viability of SK-BR-3 breast cancer cells – cell-based, 24 h, human, pilot screen (AID 572;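 active = viability at or below 10% of carrier control in both of two separate runs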;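 note: compound exposure lasted between 18 and 24 h rather than exactly 24 h; 100% = carrier-treated control wells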). The following applies: SK-BR-3 viability, CellTiter-Glo luminescence, at 10 µM, stronger effect = lower value.
A short description of test [4]: HUVEC growth inhibition – cell-based, human, primary screen (AID 575;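 active = viability at or below 30% in both replicate assays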;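 note: 100% = median of untreated cell wells with 0.1% DMSO on each plate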). The following applies: HUVEC proliferation, CellTiter-Glo luminescence, 72 h; at 10 µM; stronger effect = lower value. The gist of the method:
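System – primary HUVEC, no more than 12 passages · Medium – Low-serum (2% FBS) EBM, supplemented · Times – 72 h exposure, 37 °C, 5% CO2, 30 min RT equilibration · Measured by – luminescent ATP assay · Read-out – % viability relative to median vehicle-well signal on each plate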
A general note: Cellular ATP, detected with luciferase, serves as a proxy for viable cell number.

Test [5] in a line: H69AR cell proliferation blockers – human, duplicate replicates, primary screen (AID 580).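 Note: 100% = mean luminescence of untreated wells and 0% = no signal.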 The following applies: H69AR lung tumor cells viability, ATP luminescence, 72 h; at 10 µM; stronger effect = lower value.
Test [6] in a line: MRP1 drug-resistance reversers in H69AR cells – cell-based, doxorubicin co-treatment, pilot screen (AID 601;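 active = viability loss from added drug above about 55%, and viability with drug at most 40%, in both replicates, limit read from the data, passing the limit was not always enough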). The note with it: CellTiter-Glo, 72 h, at 10 µM; for differential viability (reversal): stronger effect = higher value.
The nature of test [7]: yeast transport mutant growth inhibition pilot in 384-well plates, post-Golgi transport modulator project (AID 636; in the data active = inhibition above about 31%). The following applies: absorbance 615 nm, about 18 h, stronger effect = higher value.
The nature of test [8]: growth suppression of yeast trafficking mutant, preliminary HTS, modulators of trafficking downstream of Golgi apparatus project, 1536-format plate, OD 615 nm (AID 637; in the data active = inhibition above about 30%). The following applies: yeast transport mutant growth, absorbance 615 nm, 18 h; stronger effect = higher value.
Where [9] appears, read: H69AR cells + 2 uM doxorubicin, measured here: viability with 2 uM doxorubicin, stronger effect = lower value.
[10] abbreviates: H69AR cells, compound alone cytotoxicity.

Active and inactive are the calls of the source.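 Rule for the calls, unless noted: active = viability at or under a set limit in both replicates, limit being median viability minus 3 SD (cut at about 48% in these data, passing the limit was not always enough); inconclusive = at or under the limit in just one replicate; inactive = at or above the limit in both replicates.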 Square brackets hold non-standard residues; d marks the D form. Peptide text beside a SMILES is read from it. * marks the point of attachment. ξ: configuration not given here. Piv = CC(C)(C)C(=O)*; ξNva = CCCC(N)C(=O)O

Sequence of Receptor tyrosine-protein kinase erbB-2 (Homo sapiens) (P04626 whole entry, looked up): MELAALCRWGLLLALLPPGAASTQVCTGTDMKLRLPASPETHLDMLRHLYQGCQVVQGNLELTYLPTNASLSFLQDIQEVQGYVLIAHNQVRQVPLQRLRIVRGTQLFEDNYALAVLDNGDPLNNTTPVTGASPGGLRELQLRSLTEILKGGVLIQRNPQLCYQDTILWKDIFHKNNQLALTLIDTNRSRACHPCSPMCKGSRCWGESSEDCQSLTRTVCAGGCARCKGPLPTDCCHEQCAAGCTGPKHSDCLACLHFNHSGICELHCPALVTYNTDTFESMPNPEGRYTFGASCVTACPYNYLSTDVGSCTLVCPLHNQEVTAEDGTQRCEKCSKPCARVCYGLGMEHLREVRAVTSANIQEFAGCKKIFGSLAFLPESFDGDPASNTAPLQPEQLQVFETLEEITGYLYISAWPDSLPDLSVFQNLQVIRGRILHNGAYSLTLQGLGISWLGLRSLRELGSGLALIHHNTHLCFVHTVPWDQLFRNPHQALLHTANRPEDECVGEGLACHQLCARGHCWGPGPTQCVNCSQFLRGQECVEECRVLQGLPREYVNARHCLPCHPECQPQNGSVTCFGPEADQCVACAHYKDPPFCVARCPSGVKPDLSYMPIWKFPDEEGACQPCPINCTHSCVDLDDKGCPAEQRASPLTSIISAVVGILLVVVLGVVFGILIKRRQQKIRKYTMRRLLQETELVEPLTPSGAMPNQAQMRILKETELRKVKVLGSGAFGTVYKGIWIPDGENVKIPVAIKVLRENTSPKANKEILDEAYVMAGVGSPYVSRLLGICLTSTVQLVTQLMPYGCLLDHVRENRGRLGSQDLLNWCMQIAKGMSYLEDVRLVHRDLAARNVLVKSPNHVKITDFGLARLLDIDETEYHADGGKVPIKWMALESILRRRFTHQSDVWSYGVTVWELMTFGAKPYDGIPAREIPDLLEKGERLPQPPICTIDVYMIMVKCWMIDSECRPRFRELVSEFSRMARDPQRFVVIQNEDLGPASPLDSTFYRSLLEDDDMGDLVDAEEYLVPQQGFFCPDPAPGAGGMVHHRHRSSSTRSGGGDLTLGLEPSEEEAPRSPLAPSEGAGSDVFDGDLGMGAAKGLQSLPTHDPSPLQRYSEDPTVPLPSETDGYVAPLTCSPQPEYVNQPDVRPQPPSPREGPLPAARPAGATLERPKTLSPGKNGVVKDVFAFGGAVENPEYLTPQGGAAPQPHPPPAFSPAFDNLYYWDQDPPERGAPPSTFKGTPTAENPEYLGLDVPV

For `CCCC(NC(=O)CNC(=O)C(C)(C)C)C(=O)O` (stereo not drawn) (Piv-Gly-[ξNva]-OH), the viability in test [1] is 91%; in test [3], 91% (inactive); in test [4], 96.1% (inactive); in test [5], 97.5% (inactive); in test [6] (setting [9]) it was 96%; in test [6] (setting [10]), 97.5%. The Her2 level in test [2] is 91.5% (inactive). For the same compound, in test [6] (H69AR cells + 2 uM doxorubicin), the differential viability (reversal) is 1.52% (inactive). Moreover, the inhibition was -2% (inactive) in test [7] and -3.71% (inactive) in test [8].
In the case of `CCN(CC)CCN1C(=O)C(O)=C(C(=O)c2ccco2)C1c1ccccn1` (stereo not given), the viability is 109% in test [1]; 109% (inactive) in test [3]; 88.9% (inactive) in test [4]; 97.7% (inactive) in test [5]; 96% in test [6] (setting [9]); 97.7% in test [6] (setting [10]). In addition, the Her2 level in test [2] was 93% (inactive). Moreover, the differential viability (reversal) in test [6] (H69AR cells + 2 uM doxorubicin) is 1.63% (inactive). Moreover, the inhibition in test [7] was -3.82% (inactive); in test [8], 5.08% (inactive).
Turning to `Cc1ccc(NC(=O)CCC(=O)OCC(F)(F)C(F)F)cc1`, the viability is 98% in test [1]; 98% (inactive) in test [3]; 117% (inactive) in test [4]; 103% (inactive) in test [5]; 104% in test [6] (setting [9]); 103% in test [6] (setting [10]). In test [2], the Her2 level was 106% (inactive). The differential viability (reversal) in test [6] (H69AR cells + 2 uM doxorubicin) is -1.04% (inactive). In addition, the values for the inhibition in test [7] and in test [8] were -0.65% (inactive) and -7.67% (inactive), respectively.
For `O=C(Nc1ccccc1N1CCN(C(=O)c2ccc(Cl)cc2)CC1)c1cc2ccccc2o1`, the viability in test [1] is 69.5%; in test [3], 69.5% (inactive); in test [4] it was 67.8% (inactive); in test [5], 85.5% (inactive); in test [6] (setting [9]) it was 62.6%; in test [6] (setting [10]), 85.5%. Moreover, the Her2 level in test [2] is 79.5% (inactive). In test [6] (H69AR cells + 2 uM doxorubicin), the differential viability (reversal) is 22.9% (inactive). Also, the inhibition in test [7] is 2.53% (inactive); in test [8] it was 0.81% (inactive).
For the compound `CC(=O)C1=C(C)NC(SCSc2ccccc2)=C(C#N)C1c1cccnc1` (stereo not given), the viability in test [1] was 80%; in test [3], 80% (inactive); in test [4], 81.7% (inactive); in test [5], 94.1% (inactive); in test [6] (setting [9]), 87.5%; in test [6] (setting [10]) it was 94.1%. Moreover, the Her2 level in test [2] was 106% (inactive). In test [6] (H69AR cells + 2 uM doxorubicin), the differential viability (reversal) is 6.64% (inactive). Also, the figures for the inhibition in test [7] and in test [8] were 0.91% (inactive) and -1.64% (inactive), respectively.
Regarding `CCOC(=O)c1ccc(N2C(=O)C3CC=CCC3C2=O)cc1` (stereo not given), the viability is 112% in test [1]; 112% (inactive) in test [3]; 92.8% (inactive) in test [4]; 99.3% (inactive) in test [5]; 91.9% in test [6] (setting [9]); 99.3% in test [6] (setting [10]). The Her2 level in test [2] is 116% (inactive). Moreover, the differential viability (reversal) in test [6] (H69AR cells + 2 uM doxorubicin) was 7.42% (inactive). The results for the inhibition in test [7] and in test [8] were -6.4% (inactive) and -10.2% (inactive), respectively.
Consider `O=C(NCC(=O)N1CCC(N2CCCCC2)CC1)C1CCCCC1`, for which the viability in test [1] was 88.5%; in test [3], 88.5% (inactive); in test [4] it was 106% (inactive); in test [5] it was 94.4% (inactive); in test [6] (setting [9]), 92.5%; in test [6] (setting [10]), 94.4%. Besides, in test [2], the Her2 level is 108% (inactive). The differential viability (reversal) in test [6] (H69AR cells + 2 uM doxorubicin) was 1.99% (inactive). In addition, the inhibition is -5.84% (inactive) in test [7] and -4.43% (inactive) in test [8].
For `COc1ccc(OC)c(NC(=O)CCN2CCC(C)CC2)c1`, the viability in test [1] is 112%; in test [3] it was 112% (inactive); in test [4], 78.3% (inactive); in test [5], 92.4% (inactive); in test [6] (setting [9]) it was 93.1%; in test [6] (setting [10]), 92.4%. For the same compound, the Her2 level in test [2] was 120% (inactive). Moreover, in test [6] (H69AR cells + 2 uM doxorubicin), the differential viability (reversal) was -0.63% (inactive). Further, the inhibition is 4.86% (inactive) in test [7] and 22.4% (inactive) in test [8].
As to `COc1ccc(CCNc2nc(N3CCOCC3)nc(N3CCOCC3)n2)cc1OC`, the viability in test [1] is 81%; in test [3], 81% (inactive); in test [4], 108% (inactive); in test [5], 96.7% (inactive); in test [6] (setting [9]), 94.6%; in test [6] (setting [10]), 96.7%. Also, the Her2 level in test [2] was 91% (inactive). In addition, the differential viability (reversal) in test [6] (H69AR cells + 2 uM doxorubicin) is 2.03% (inactive). The results for the inhibition in test [7] and in test [8] were 0.4% (inactive) and -4.84% (inactive), respectively.
Consider `O=C(CSc1ncc(-c2ccc(F)cc2)[nH]1)N1CCCCC1`, for which the viability in test [1] was 91%; in test [3] it was 91% (inactive); in test [4] it was 92.6% (inactive); in test [5] it was 91.3% (inactive); in test [6] (setting [9]), 89%; in test [6] (setting [10]), 91.3%. Also, the Her2 level in test [2] was 124% (inactive). In addition, the differential viability (reversal) in test [6] (H69AR cells + 2 uM doxorubicin) was 2.38% (inactive). The inhibition in test [7] is -2.95% (inactive); in test [8], 0% (inactive).
Regarding `Cc1cc(NC(=O)CCCN2C(=O)c3cccnc3C2=O)no1`, the viability in test [1] was 92%; in test [3], 92% (inactive); in test [4], 94.3% (inactive); in test [5], 107% (inactive); in test [6] (setting [9]) it was 102%; in test [6] (setting [10]), 107%. The Her2 level in test [2] is 95.5% (inactive). In addition, the differential viability (reversal) in test [6] (H69AR cells + 2 uM doxorubicin) is 5.19% (inactive). Also, the inhibition is -2.84% (inactive) in test [7] and -1.64% (inactive) in test [8].
With `CCc1nnc2sc(-c3cc(-c4ccccc4)nc4ccccc34)nn12`, the viability in test [1] is 71%; in test [3] it was 71% (inactive); in test [4], 75.5% (inactive); in test [5] it was 86.9% (inactive); in test [6] (setting [9]) it was 87.1%; in test [6] (setting [10]) it was 86.9%. Also, the Her2 level in test [2] was 65% (inactive). Moreover, the differential viability (reversal) in test [6] (H69AR cells + 2 uM doxorubicin) is -0.185% (inactive). Further, the values for the inhibition in test [7] and in test [8] were -1.82% (inactive) and 1% (inactive), respectively.
Consider `Brc1ccc(-c2cn3cccnc3n2)cc1`, for which the viability in test [1] was 130%; in test [3], 130% (inactive); in test [4], 86.3% (inactive); in test [5] it was 104% (inactive); in test [6] (setting [9]), 97.1%; in test [6] (setting [10]) it was 104%. In addition, the Her2 level in test [2] was 97.5% (inactive). In addition, the differential viability (reversal) in test [6] (H69AR cells + 2 uM doxorubicin) was 6.97% (inactive). Besides, the figures for the inhibition in test [7] and in test [8] were -3.87% (inactive) and 0.97% (inactive), respectively.
